# Test results taken from paper PMC9586919 (ACS infectious diseases, 2021).
# Entries after “also recorded” stand apart in the source; their conditions may differ.
# System: T. vaginalis trophozoites of the metronidazole-sensitive strain G3
# Assay: Resorufin-based drug sensitivity assay
# Format: cell-based, Trichomonas vaginalis
# Conditions: not given
row,Compound,in vitro anti-T. vaginalis activity (EC50) described in words
1,"Nc1ncnc2c1c(-c1ccc(Cl)c(Cl)c1)cn2[C@@H]1O[C@H](CO)[C@@H](O)[C@H]1O [FH3147, 7-deaza,7-(3,4-dichlorophenyl)adenosine]",double-digit nanomolar
2,Nc1ncnc2c1c(-c1ccccc1)cn2[C@@H]1O[C@H](CO)C[C@H]1O [FH8480],low micromolar
3,Cc1ccc(-c2cn([C@@H]3O[C@H](CO)C[C@H]3O)c3ncnc(N)c23)cc1 [FH8481],low micromolar
4,Nc1ncnc2c1c(C1CCCCC1)cn2C1OC(CO)CC1O (stereo not drawn) [FH10669],very weak activity
5,Nc1ncnc2c1c(-c1ccc(F)cc1)cn2[C@@H]1O[C@H](CO)C[C@H]1O [FH10680],low micromolar
6,Cc1ccc(-c2cn([C@@H]3O[C@H](CO)[C@@H](O)[C@H]3O)c3ncnc(N)c23)cc1 [TH1011],double-digit nanomolar
7,Nc1ncnc2c1c(-c1ccc(Cl)cc1)cn2[C@@H]1O[C@H](CO)[C@@H](O)[C@H]1O [TH1012],double-digit nanomolar

# Same assay, conditions: Trichomonas vaginalis, BD pouch bags incubation; n=16
row,Compound,EC50
1,"Cc1ncc([N+](=O)[O-])n1CCO [metronidazole, reference compound]",0.26 ± 0.02 µM

# Same assay, conditions: Trichomonas vaginalis, confirmation experiments, n=9; unit inferred
row,Compound,EC50
1,"Cc1ncc([N+](=O)[O-])n1CCO [metronidazole, reference compound]",0.53 ± 0.1 µM

# Same assay, conditions: Trichomonas vaginalis, in-pod incubation; n=16
row,Compound,EC50
1,"Cc1ncc([N+](=O)[O-])n1CCO [metronidazole, reference compound]",0.28 ± 0.02 µM

# Same assay, conditions: Trichomonas vaginalis, introduction, hit criterion
row,Compound,EC50
1,"Cc1ncc([N+](=O)[O-])n1CCO [metronidazole, reference compound]",~0.3 µM

# Same assay, conditions: Trichomonas vaginalis, read-out: EC50 T. vaginalis, resorufin assay, 24 h + 2 h, 2% O2/98% N2; average of at least 3 independent determinations and SD
row,Compound,EC50
1,"Nc1ncnc2c1c(-c1ccc(Cl)c(Cl)c1)cn2[C@@H]1O[C@H](CO)[C@@H](O)[C@H]1O [FH3147, 7-deaza,7-(3,4-dichlorophenyl)adenosine]",0.029 ± 0.003 µM
2,"Nc1ncnc2c1c(-c1ccccc1)cn2[C@@H]1O[C@H](CO)[C@@H](O)[C@H]1O [TH1004, 7-deaza-7-phenyladenosine]",0.44 ± 0.059 µM

# System: T. vaginalis strain F1623
# Assay: In vitro activity against T. vaginalis F1623
# Format: cell-based, Trichomonas vaginalis
# Conditions: T. vaginalis strain F1623, same assay as T. foetus
row,Compound,EC50
1,Nc1ncnc2c1c(-c1ccc(Cl)cc1)cn2[C@@H]1O[C@H](CO)[C@@H](O)[C@H]1O [TH1012],0.18 µM

# System: T. vaginalis
# Assay: Fluorescence microscopy
# Format: cell-based, Trichomonas vaginalis
# Conditions: 16 h continuous incubation, 2×EC50
# How it was run: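 Samples from the growth-curve cultures, taken at 8-h intervals, were centrifuged twice at 2600 × g for 10 min at 4 °C, with a PBS pH 7.4 wash in between. Cells were air-dried 30 min on poly-L-lysine slides, fixed 15 min in 4% paraformaldehyde/PBS, washed, and mounted in antifade medium with DAPI. Nuclear volumes were measured from Z-stacks. Cultures were passaged at 24 h to 1.32×10^5 cells/mL.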
row,Compound,cell morphology / nuclei (DAPI)
1,Nc1ncnc2c1c(-c1ccc(C(F)(F)F)cc1)cn2[C@@H]1O[C@H](CO)C[C@H]1O [FH9576],cells still looked normal at 16 h
2,Nc1ncnc2c1c(-c1ccc(OC(F)(F)F)cc1)cn2[C@@H]1O[C@H](CO)C[C@H]1O [FH9577],looked healthy at 16 h

# Same assay, conditions: 24 h continuous incubation, 2×EC50
row,Compound,cell morphology / nuclei (DAPI)
1,Nc1ncnc2c1c(-c1ccc(OC(F)(F)F)cc1)cn2[C@@H]1O[C@H](CO)C[C@H]1O [FH9577],clearly displayed multiple nuclei at 24 h
2,"Nc1ncnc2c1c(-c1ccccc1)cn2[C@@H]1O[C@H](CO)[C@@H](O)[C@H]1O [TH1004, 7-deaza-7-phenyladenosine]",the cell membrane appears to be disintegrating and multiple nuclei are present in some cells
3,Nc1ncnc2c1c(-c1ccc(Cl)cc1)cn2[C@@H]1O[C@H](CO)[C@@H](O)[C@H]1O [TH1012],displayed multiple nuclei at 24 h

# System: T. vaginalis trophozoites
# Assay: Growth curve assay
# Format: cell-based, Trichomonas vaginalis
# Conditions: 2×EC50, continuous exposure 56 h, passage after 24 h
row,Compound,effect on T. vaginalis growth
1,"Cc1ncc([N+](=O)[O-])n1CCO [metronidazole, reference compound]",managed a modest amount of growth before arrest and population decline

# System: T. foetus strain D1
# Assay: In vitro activity against T. foetus
# Format: cell-based, Tritrichomonas foetus
# Conditions: not given
row,Compound,EC50
1,Nc1ncnc2c1c(-c1ccc(Cl)cc1)cn2[C@@H]1O[C@H](CO)[C@@H](O)[C@H]1O [TH1012],13.9 µM

# System: T. foetus D1 trophozoites
# Assay: Murine model of vaginal trichomonad infection
# Format: in vivo, BALB/c mice
# Conditions: oral 5×25 mg/kg or topical 1%; 25 mg/kg
# How it was run: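 Freshly weaned (21–24 days) female BALB/c mice were infected intravaginally with 10^6 mid-log T. foetus D1 trophozoites in 5 µL growth medium. One day later they received five doses over three days (1 on day 1, 2 on each of days 2 and 3). Doses were either oral gavage of 25 mg/kg per dose as a suspension in 1% hypromellose, 50 µL, or intravaginal 50 µg in 5 µL; controls received solvent. Live trophozoites in 30 µL PBS vaginal washes were counted in a chamber on day 4.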
row,Compound,adverse effects during the treatment period
1,Nc1ncnc2c1c(-c1ccc(Cl)cc1)cn2[C@@H]1O[C@H](CO)[C@@H](O)[C@H]1O [TH1012],No adverse effects were observed; also recorded: without any apparent ill effects

# Same assay, conditions: topical intravaginal, 1% (50 μg per dose), five doses over three days
row,Compound,effect on infection (live trophozoites in vaginal washes on day 4)
1,Nc1ncnc2c1c(-c1ccc(Cl)cc1)cn2[C@@H]1O[C@H](CO)[C@@H](O)[C@H]1O [TH1012],almost complete eradication of the infection; also recorded: almost completely eradicated the T. foetus infection; also recorded: strongly inhibited T. foetus infection in mice

# System: not given
# Assay: not given
# Conditions: mouse models of Chagas' disease; cited from earlier work
row,Compound,ill effects on the animals
1,Nc1ncnc2c1c(-c1ccc(Cl)cc1)cn2[C@@H]1O[C@H](CO)C[C@H]1O [FH8512],without any apparent ill effects
2,Nc1ncnc2c1c(-c1ccc(Cl)cc1)cn2[C@@H]1O[C@H](CO)[C@@H](O)[C@H]1O [TH1012],without any apparent ill effects

# System: Human Embryonic Kidney (HEK) cells
# Assay: Toxicity against Human Embryonic Kidney
# Format: cell-based
# Conditions: HEK versus T. vaginalis
row,Compound,S.I. (Selectivity Index)
1,"Nc1ncnc2c1c(-c1ccc(Cl)c(Cl)c1)cn2[C@@H]1O[C@H](CO)[C@@H](O)[C@H]1O [FH3147, 7-deaza,7-(3,4-dichlorophenyl)adenosine]",">10,000"
2,"Nc1ncnc2c1c(-c1ccccc1)cn2[C@@H]1O[C@H](CO)[C@@H](O)[C@H]1O [TH1004, 7-deaza-7-phenyladenosine]",>465

# Same assay, conditions: Homo sapiens, HEK293, read-out: EC50 HEK
row,Compound,EC50
1,"Nc1ncnc2c1c(-c1ccc(Cl)c(Cl)c1)cn2[C@@H]1O[C@H](CO)[C@@H](O)[C@H]1O [FH3147, 7-deaza,7-(3,4-dichlorophenyl)adenosine]",> 200 µM
2,"Nc1ncnc2c1c(-c1ccccc1)cn2[C@@H]1O[C@H](CO)[C@@H](O)[C@H]1O [TH1004, 7-deaza-7-phenyladenosine]",> 200 µM

# Same assay, conditions: read-out: EC50 HEK; HEK cells; average of at least 3 independent determinations and SD
row,Compound,EC50
1,Nc1ncnc2c1c(-c1ccccc1F)cn2[C@@H]1O[C@H](CO)[C@@H](O)[C@H]1O [FH7435],> 200 µM
2,Nc1ncnc2c1c(-c1cccc(Cl)c1)cn2[C@@H]1O[C@H](CO)[C@@H](O)[C@H]1O [FH8459],> 200 µM
3,Nc1ncnc2c1c(-c1cc(Cl)cc(Cl)c1)cn2[C@@H]1O[C@H](CO)[C@@H](O)[C@H]1O [FH8460],> 200 µM
4,Cc1ccc(-c2cn([C@@H]3O[C@H](CO)C[C@H]3O)c3ncnc(N)c23)cc1 [FH8481],> 200 µM
5,COc1ccc(-c2cn([C@@H]3O[C@H](CO)C[C@H]3O)c3ncnc(N)c23)cc1 [FH8494],> 200 µM
6,Nc1ncnc2c1c(-c1ccc(Cl)cc1)cn2[C@@H]1O[C@H](CO)C[C@H]1O [FH8512],> 200 µM
7,Nc1ncnc2c1c(-c1ccc(Cl)c(Cl)c1)cn2[C@@H]1O[C@H](CO)C[C@H]1O [FH8513],> 200 µM
8,CC(C)c1ccc(-c2cn([C@@H]3O[C@H](CO)C[C@H]3O)c3ncnc(N)c23)cc1 [FH9574],94 ± 9 µM
9,Nc1ncnc2c1c(-c1ccc3ccccc3c1)cn2[C@@H]1O[C@H](CO)C[C@H]1O [FH9575],44 ± 5 µM
10,Nc1ncnc2c1c(-c1ccc(C(F)(F)F)cc1)cn2[C@@H]1O[C@H](CO)C[C@H]1O [FH9576],148 ± 22 µM
11,Nc1ncnc2c1c(-c1ccc(Cl)cc1Cl)cn2[C@@H]1O[C@H](CO)C[C@H]1O [FH9581],> 200 µM
12,Nc1ncnc2c1c(-c1ccc([N+](=O)[O-])cc1)cn2[C@@H]1O[C@H](CO)C[C@H]1O [FH9582],> 200 µM
13,Nc1ncnc2c1c(-c1cccc(Cl)c1)cn2[C@@H]1O[C@H](CO)C[C@H]1O [FH10641],> 200 µM
14,Cc1ccc(-c2cn([C@@H]3O[C@H](CO)C[C@H]3O)c3ncnc(N)c23)cc1Cl [FH10644],94 ± 9 µM
15,COc1ccc(-c2cn([C@@H]3O[C@H](CO)C[C@H]3O)c3ncnc(N)c23)cc1Cl [FH10645],> 200 µM
16,CCc1ccc(-c2cn([C@@H]3O[C@H](CO)C[C@H]3O)c3ncnc(N)c23)cc1 [FH10647],133 ± 2 µM
17,Cc1cc(-c2cn([C@@H]3O[C@H](CO)C[C@H]3O)c3ncnc(N)c23)ccc1Cl [FH10648],146 ± 13 µM
18,COc1cc(-c2cn([C@@H]3O[C@H](CO)C[C@H]3O)c3ncnc(N)c23)ccc1Cl [FH10649],178 ± 6 µM
19,Cc1ccc(-c2cn([C@@H]3O[C@H](CO)C[C@H]3O)c3ncnc(N)c23)cc1C [FH10653],168 ± 19 µM
20,Nc1ncnc2c1c(-c1ccc(F)cc1)cn2[C@@H]1O[C@H](CO)C[C@H]1O [FH10680],> 200 µM
21,Nc1ncnc2c1c(-c1ccc(F)c(Cl)c1)cn2[C@@H]1O[C@H](CO)C[C@H]1O [FH10681],> 200 µM
22,Nc1ncnc2c1c(-c1ccc(F)c(F)c1)cn2[C@@H]1O[C@H](CO)C[C@H]1O [FH10682],> 200 µM
23,Nc1ncnc2c1c(-c1ccc(Cl)c(F)c1)cn2[C@@H]1O[C@H](CO)C[C@H]1O [FH10683],151 ± 1 µM
24,Nc1ncnc2c1c(-c1ccc(C(F)(F)F)cc1)cn2[C@@H]1O[C@H](CO)[C@@H](O)[C@H]1O [FH11704],> 200 µM
25,Cc1ccc(-c2cn([C@@H]3O[C@H](CO)[C@@H](O)[C@H]3O)c3ncnc(N)c23)cc1C [FH13820],> 200 µM
26,Nc1ncnc2c1c(-c1ccc(F)cc1)cn2[C@@H]1O[C@H](CO)[C@@H](O)[C@H]1O [MS1001],> 200 µM
27,Cc1ccc(-c2cn([C@@H]3O[C@H](CO)[C@@H](O)[C@H]3O)c3ncnc(N)c23)cc1 [TH1011],> 200 µM
28,Nc1ncnc2c1c(-c1ccc(Cl)cc1)cn2[C@@H]1O[C@H](CO)[C@@H](O)[C@H]1O [TH1012],> 200 µM
29,COc1ccc(-c2cn([C@@H]3O[C@H](CO)[C@@H](O)[C@H]3O)c3ncnc(N)c23)cc1 [TH1013],> 200 µM

# System: T. vaginalis
# Assay: not given
# Conditions: cited from earlier work
Compound,antitrichomonal activity,antitrichomonal efficacy
"2-F, 2’-deoxyadenosine",~100 nM,
"2’-F,2’-deoxyadenosine",,substantial antitrichomonal efficacy
Nc1ncnc2c1ncn2[C@@H]1O[C@H](CO)[C@@H](O)[C@@H]1F [2’-deoxy-2’-fluoroarabinoadenosine],,substantial antitrichomonal efficacy
"Nc1nc(F)nc2nc[nH]c12 [Compound 2-F-adenine, 2-F-adenine]",~100 nM,
Nc1ncnc2c1ncn2[C@@H]1O[C@H](CO)[C@@H](O)[C@@H]1O [adenine arabinoside],,substantial antitrichomonal efficacy
